Data taken from ChEMBL document CHEMBL4371041, “Synthesis and evaluation of thieno[3,2-d]pyrimidine derivatives as novel FMS inhibitors” (Bioorg Med Chem Lett, 2019).

Columns and labels:
[1] = Stability in human hepatocytes assessed as parent compound remaining measured after 60 mins; assay type: ADME, cell-based, Hepatocyte; conditions: read-out: Stability
Cytochrome P450 1A2 = Cytochrome P450 1A2 (Homo sapiens, UniProt P05177); test: Inhibition of CYP1A2 in human liver microsomes by LC-MS/MS analysis; assay type: ADME
Sequence of Cytochrome P450 1A2 (P05177 whole entry): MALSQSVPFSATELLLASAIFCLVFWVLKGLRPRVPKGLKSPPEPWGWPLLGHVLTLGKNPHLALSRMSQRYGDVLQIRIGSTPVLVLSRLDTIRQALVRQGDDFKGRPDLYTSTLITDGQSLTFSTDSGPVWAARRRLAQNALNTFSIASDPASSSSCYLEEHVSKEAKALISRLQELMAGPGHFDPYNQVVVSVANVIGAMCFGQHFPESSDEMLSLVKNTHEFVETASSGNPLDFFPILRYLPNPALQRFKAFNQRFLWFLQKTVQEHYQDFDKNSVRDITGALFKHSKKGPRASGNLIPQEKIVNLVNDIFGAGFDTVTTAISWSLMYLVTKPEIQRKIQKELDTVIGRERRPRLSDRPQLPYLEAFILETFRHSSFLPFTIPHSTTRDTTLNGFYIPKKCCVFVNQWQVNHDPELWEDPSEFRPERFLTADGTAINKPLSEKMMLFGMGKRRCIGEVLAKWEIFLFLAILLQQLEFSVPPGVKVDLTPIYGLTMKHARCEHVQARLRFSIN
Summary of the method: (§1)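 Reversible CYP inhibition measured in human liver microsomes; metabolite formation quantified by LC/MS/MS.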

Cytochrome P450 2C19 = Cytochrome P450 2C19 (Homo sapiens, UniProt P33261); test: Inhibition of CYP2C19 in human liver microsomes by LC-MS/MS analysis; assay type: ADME; summary of the method: as §1
Sequence of Cytochrome P450 2C19 (P33261 whole entry): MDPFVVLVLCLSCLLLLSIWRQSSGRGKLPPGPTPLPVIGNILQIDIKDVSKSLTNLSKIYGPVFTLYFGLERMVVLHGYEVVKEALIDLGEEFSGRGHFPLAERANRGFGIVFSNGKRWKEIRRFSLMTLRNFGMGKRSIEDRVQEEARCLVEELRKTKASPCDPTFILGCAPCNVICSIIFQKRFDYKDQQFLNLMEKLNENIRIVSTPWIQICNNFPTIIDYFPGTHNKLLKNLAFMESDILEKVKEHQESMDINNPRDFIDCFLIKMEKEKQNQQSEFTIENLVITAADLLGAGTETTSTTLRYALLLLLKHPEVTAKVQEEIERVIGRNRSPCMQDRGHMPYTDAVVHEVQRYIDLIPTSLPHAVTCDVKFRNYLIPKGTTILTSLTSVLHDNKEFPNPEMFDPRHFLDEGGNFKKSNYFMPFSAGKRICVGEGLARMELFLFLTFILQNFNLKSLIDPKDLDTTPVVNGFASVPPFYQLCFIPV

Cytochrome P450 3A4 = Cytochrome P450 3A4 (Homo sapiens, UniProt P08684); test: Inhibition of CYP3A4 in human liver microsomes by LC-MS/MS analysis; assay type: ADME; summary of the method: as §1
Sequence of Cytochrome P450 3A4 (P08684 whole entry): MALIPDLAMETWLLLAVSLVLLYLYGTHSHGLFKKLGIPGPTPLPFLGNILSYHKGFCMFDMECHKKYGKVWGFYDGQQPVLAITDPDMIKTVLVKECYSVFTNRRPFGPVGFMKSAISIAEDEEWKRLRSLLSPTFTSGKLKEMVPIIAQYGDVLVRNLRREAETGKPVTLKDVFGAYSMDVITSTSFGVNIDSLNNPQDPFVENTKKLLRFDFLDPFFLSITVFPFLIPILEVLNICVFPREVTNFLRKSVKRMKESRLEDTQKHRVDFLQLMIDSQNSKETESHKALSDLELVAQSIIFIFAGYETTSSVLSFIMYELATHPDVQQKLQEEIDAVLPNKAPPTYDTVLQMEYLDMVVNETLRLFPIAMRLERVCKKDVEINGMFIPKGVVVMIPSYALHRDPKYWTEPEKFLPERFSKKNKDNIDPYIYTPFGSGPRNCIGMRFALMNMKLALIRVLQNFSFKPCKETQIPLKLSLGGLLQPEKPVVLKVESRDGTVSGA

[2] = Half life in CD-1 mouse at 10 mg/kg, po; assay type: ADME, organism-based; conditions: in vivo
[3] = biological target: Vascular endothelial growth factor receptor 2 (Homo sapiens, UniProt P35968); test: Inhibition of recombinant human N-terminal His6-tagged KDR (790 to end residues) expressed in baculovirus infected Sf21 insect cells using MBP as substrate in presence of [gamma-33P]-ATP or [gamma-32P]-ATP
Sequence of Vascular endothelial growth factor receptor 2 (P35968 whole entry): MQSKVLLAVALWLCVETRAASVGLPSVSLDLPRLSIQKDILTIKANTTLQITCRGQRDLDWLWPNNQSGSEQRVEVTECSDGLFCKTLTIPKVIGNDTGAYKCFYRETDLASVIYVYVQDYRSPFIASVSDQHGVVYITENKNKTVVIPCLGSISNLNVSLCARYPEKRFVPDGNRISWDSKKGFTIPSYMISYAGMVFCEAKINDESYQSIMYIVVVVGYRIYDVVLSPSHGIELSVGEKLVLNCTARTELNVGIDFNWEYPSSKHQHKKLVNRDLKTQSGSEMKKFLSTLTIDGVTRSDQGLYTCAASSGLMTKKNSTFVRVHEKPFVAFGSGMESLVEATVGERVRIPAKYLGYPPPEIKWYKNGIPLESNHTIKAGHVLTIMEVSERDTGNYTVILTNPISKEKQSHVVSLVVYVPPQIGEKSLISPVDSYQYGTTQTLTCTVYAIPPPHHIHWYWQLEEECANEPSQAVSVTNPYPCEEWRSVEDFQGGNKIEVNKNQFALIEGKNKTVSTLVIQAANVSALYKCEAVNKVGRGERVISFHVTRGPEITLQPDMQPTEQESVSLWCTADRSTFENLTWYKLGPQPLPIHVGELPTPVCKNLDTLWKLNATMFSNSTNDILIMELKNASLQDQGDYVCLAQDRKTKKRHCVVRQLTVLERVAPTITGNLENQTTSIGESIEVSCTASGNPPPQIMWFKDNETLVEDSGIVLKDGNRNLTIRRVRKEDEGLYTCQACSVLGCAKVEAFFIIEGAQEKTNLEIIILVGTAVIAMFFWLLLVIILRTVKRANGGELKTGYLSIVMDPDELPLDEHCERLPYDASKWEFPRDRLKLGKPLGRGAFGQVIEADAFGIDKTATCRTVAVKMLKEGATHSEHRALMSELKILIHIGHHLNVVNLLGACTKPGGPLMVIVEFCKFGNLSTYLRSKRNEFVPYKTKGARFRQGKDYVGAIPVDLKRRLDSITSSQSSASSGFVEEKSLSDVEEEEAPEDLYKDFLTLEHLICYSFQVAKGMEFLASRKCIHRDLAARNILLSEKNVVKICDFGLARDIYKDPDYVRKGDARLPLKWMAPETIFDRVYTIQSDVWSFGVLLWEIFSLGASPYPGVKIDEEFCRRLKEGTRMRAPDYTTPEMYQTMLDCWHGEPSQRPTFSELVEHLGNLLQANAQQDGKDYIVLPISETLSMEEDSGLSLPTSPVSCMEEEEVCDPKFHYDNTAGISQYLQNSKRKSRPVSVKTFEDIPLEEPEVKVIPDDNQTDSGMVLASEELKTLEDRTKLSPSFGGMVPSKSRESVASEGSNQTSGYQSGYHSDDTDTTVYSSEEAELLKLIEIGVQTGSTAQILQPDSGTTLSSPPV
Summary of the method: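 Kinase panel of twenty-eight enzymes; IC50 values determined with ATP at the respective Km of each kinase.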

[4] = biological target: Tyrosine-protein kinase receptor UFO (Homo sapiens) (UniProt P30530); test: Inhibition of recombinant human N-terminal His6-tagged Axl (473 to end residues) expressed in baculovirus infected Sf21 insect cells at 1 uM using Axltide as substrate in presence of [gamma-33P]-ATP or [gamma-32P]-ATP relative to control
Sequence of Tyrosine-protein kinase receptor UFO (Homo sapiens) (P30530 whole entry): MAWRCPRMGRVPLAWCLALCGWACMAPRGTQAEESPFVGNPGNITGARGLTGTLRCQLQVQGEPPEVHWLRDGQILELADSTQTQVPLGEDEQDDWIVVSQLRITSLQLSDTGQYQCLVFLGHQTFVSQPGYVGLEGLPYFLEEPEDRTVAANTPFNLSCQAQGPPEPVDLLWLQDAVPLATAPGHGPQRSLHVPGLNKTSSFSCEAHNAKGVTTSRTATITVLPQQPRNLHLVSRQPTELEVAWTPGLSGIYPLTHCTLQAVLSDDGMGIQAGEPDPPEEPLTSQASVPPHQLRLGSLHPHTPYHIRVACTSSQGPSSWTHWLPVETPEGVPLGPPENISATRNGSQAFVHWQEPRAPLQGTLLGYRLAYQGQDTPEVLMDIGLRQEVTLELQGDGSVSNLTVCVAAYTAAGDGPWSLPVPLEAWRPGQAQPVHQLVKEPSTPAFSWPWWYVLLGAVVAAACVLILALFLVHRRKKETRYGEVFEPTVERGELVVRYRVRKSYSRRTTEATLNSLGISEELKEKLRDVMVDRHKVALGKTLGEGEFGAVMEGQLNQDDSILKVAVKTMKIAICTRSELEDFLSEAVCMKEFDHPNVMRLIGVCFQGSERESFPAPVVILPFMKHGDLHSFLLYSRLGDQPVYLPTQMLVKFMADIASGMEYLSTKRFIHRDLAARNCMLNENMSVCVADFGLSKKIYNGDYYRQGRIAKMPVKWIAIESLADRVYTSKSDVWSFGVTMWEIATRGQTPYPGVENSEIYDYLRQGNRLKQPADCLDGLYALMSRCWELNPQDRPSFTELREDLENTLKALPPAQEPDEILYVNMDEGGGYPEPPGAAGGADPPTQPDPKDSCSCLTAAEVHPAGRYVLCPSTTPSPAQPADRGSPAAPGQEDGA

[5] = biological target: Macrophage colony-stimulating factor 1 receptor (Homo sapiens, UniProt P07333); test: […] at recombinant human N-terminal His6-tagged FMS (538 to end residues) expressed in baculovirus infected Sf21 insect cells using IGF-R1tide as substrate in presence of [gamma-33P]-ATP or [gamma-32P]-ATP
Sequence of Macrophage colony-stimulating factor 1 receptor (P07333 whole entry): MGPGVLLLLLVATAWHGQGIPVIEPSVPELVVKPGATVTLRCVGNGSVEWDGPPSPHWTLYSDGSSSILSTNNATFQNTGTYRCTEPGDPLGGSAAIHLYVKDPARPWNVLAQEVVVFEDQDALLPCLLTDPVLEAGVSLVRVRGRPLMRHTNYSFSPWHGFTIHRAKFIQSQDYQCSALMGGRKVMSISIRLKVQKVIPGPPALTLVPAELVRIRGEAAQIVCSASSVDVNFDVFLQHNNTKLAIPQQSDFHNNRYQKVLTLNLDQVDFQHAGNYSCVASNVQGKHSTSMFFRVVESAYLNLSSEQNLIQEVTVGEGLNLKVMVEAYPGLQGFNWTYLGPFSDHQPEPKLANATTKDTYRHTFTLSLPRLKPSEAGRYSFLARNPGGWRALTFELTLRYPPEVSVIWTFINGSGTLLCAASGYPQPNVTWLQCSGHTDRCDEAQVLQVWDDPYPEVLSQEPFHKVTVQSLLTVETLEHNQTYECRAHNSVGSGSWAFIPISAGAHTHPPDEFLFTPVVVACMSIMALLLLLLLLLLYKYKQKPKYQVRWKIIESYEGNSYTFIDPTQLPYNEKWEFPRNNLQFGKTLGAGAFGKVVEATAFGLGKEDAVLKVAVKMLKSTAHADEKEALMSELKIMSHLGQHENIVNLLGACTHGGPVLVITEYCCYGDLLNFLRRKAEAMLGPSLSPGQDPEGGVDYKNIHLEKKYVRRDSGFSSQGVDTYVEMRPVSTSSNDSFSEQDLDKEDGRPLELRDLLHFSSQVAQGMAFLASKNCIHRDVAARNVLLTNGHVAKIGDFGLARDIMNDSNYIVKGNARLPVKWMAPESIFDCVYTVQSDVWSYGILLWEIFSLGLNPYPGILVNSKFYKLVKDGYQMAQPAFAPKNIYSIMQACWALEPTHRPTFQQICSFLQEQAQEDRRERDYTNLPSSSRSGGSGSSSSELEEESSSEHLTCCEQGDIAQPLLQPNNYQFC

Cc1cccc(Cn2nc(C)c3c(NC(=O)c4csc5c(N)ncnc45)cccc32)n1
remaining at 1 h [1]: 87%
IC50 (Cytochrome P450 1A2): > 20000 nM
IC50 (Cytochrome P450 2C19): > 20000 nM
IC50 (Cytochrome P450 3A4): > 20000 nM
half-life [2]: 2.6 h
IC50 [3]: 527 nM
inhibition [4]: 12%
IC50 [5]: 2 nM
